Test results: ChEMBL document CHEMBL1938363, “Synthesis of dihydrofuran-fused perhydrophenanthrenes having a phenolic hydroxyl group as a novel anti-Alzheimer's disease agent” (Bioorg Med Chem Lett, 2012)
The source made the active and inactive calls. The rule behind the calls is not given here.

Key:
[1] = Inhibition of amyloid beta (25 to 35)-mediated damage in Sprague-Dawley rat neurons assessed as dendritic extension at 1 uM treated 4 days after amyloid beta-challenge measured after 4 days by immunostaining method
Summary of the method: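 Rat cortical neurons were exposed to Aβ for 4 days before the test compounds were added. Dendrite length was quantified after a further 4 days. The vehicle control was 0.1% DMSO given to Aβ-exposed cells, and the normal control was cells without Aβ treatment.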

[2] = Inhibition of amyloid beta (1 to 42)-mediated damage in Sprague-Dawley rat neurons assessed as dendritic extension at 1 uM administered 3 days after amyloid beta-challenge measured after 5 days by immunostaining method
[3] = Inhibition of amyloid beta (1 to 42)-mediated damage in Sprague-Dawley rat neurons assessed as axonal extension at 1 uM treated 3 days after amyloid beta-challenge measured after 5 days by immunostaining method

SMILES	inhibition [1]	inhibition [2]	inhibition [3]
N#C[C@]12CCC3(OCCO3)C3=CO[C@H](Cc4cc(-c5ccccc5)ccc41)[C@@H]32	inactive		
N#C[C@]12CCC3(OCCO3)C3=CO[C@H](Cc4cc(O)ccc41)[C@@H]32	Active	Active	
N#C[C@]12CCC3(OCCO3)C3=CO[C@H](Cc4cc(OC(F)(F)F)ccc41)[C@@H]32	inactive		
N#C[C@]12CCC3(OCCO3)C3=CO[C@H](Cc4ccc(O)cc41)[C@@H]32		Active	Active
CC(C)[Si](Oc1ccc2c(c1)C[C@H]1OC=C3[C@H]1[C@@]2(C#N)CCC31OCCO1)(C(C)C)C(C)C	inactive		
N#C[C@]12CCC3(OCCO3)C3=CO[C@H](Cc4cc(OS(=O)(=O)C(F)(F)F)ccc41)[C@@H]32	inactive		
COc1cc2c(cc1O)C[C@H]1OC=C3[C@H]1[C@@]2(C#N)CCC31OCCO1		Active	Active
COc1cc2c(cc1O)[C@]1(C#N)CCC3(OCCO3)C3=CO[C@H](C2)[C@@H]31		Active	Active
N#C[C@]12CCC3(OCCO3)C3=CO[C@H](Cc4cc(OCc5ccccc5)ccc41)[C@@H]32	inactive		
N#C[C@]12CCC3(OCCO3)C3=CO[C@H](Cc4cc(OCc5cc(F)cc(F)c5)ccc41)[C@@H]32	inactive		
